According to ChEMBL document CHEMBL2384935, “Role of Amphiphilicity in the Design of Synthetic Mimics of Antimicrobial Peptides with Gram-negative Activity” (ACS Med Chem Lett, 2013):
Values after ≈ are worked out from the molar mass of the structure shown.

Tests used:
Escherichia coli = assay: Antibacterial activity against Escherichia coli ATCC 25922 assessed as growth inhibition after 18 hrs by CLSI microbroth dilution assay; format: functional; conditions: ATCC 25922, 18 h
Staphylococcus aureus = assay: Antibacterial activity against Staphylococcus aureus ATCC 27660 assessed as growth inhibition after 18 hrs by CLSI microbroth dilution assay; format: functional; conditions: ATCC 27660, 18 h
[1] = Hemolytic activity in human RBC assessed as hemoglobin release after 1 hr; format: ADME, cell-based, Erythrocyte; conditions: human red blood cells
Method in brief: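 Human red blood cells were exposed to the compounds. The value is the HC50, the concentration that produces 50% hemolysis of the RBCs.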

Molecule | MIC (Escherichia coli) [µg/mL] | MIC (Staphylococcus aureus) [µg/mL] | HC50 at 1 h [1] [µg/mL]
NCCCOc1cc(OCCCN)cc(-c2cc(NC(=O)c3ccc4ccccc4c3)cc(-c3cc(OCCCN)cc(OCCCN)c3)c2)c1 | > 50 | 6.25 (≈ 9.03 µM) | 422
Ac-GIGKFLKKAKKFGKAFVKILKK-NH2 | 16 | 8 | 120
NCCCOc1cc(OCCCN)cc(-c2cc(NC(=O)Cc3c[nH]c4ccccc34)cc(-c3cc(OCCCN)cc(OCCCN)c3)c2)c1 | > 50 | 12.5 (≈ 18 µM) | 519
NCCCOc1cc(OCCCN)cc(-c2cc(NC(=O)c3ccccc3)cc(-c3cc(OCCCN)cc(OCCCN)c3)c2)c1 | > 50 | 50 (≈ 77.9 µM) | > 1000
NCCCOc1cc(OCCCN)cc(-c2cc(NC(=O)c3ccc(-c4ccccc4)cc3)cc(-c3cc(OCCCN)cc(OCCCN)c3)c2)c1 | 25 (≈ 34.8 µM) | 1.56 (≈ 2.17 µM) | 113

Stronger by MIC (Escherichia coli), values ahead:

MIC (Escherichia coli) [µg/mL] | MIC (Staphylococcus aureus) [µg/mL] | Molecule | HC50 at 1 h [1] [µg/mL]
6.25 (≈ 9.8 µM) | 1.56 (≈ 2.45 µM) | NCCCOc1cc(OCCCN)cc(-c2cc(-c3cc(OCCCN)cc(OCCCN)c3)cc(-c3cc4ccccc4[nH]3)c2)c1 | 634
6.25 (≈ 8.51 µM) | 1.56 (≈ 2.12 µM) | NCCCOc1cc(OCCCN)cc(-c2cc(-c3cc(OCCCN)cc(OCCCN)c3)cc(-c3cc(C(F)(F)F)cc(C(F)(F)F)c3)c2)c1 | 34
3.13 (≈ 4.78 µM) | 1.56 (≈ 2.38 µM) | CC(C)(C)c1ccc(-c2cc(-c3cc(OCCCN)cc(OCCCN)c3)cc(-c3cc(OCCCN)cc(OCCCN)c3)c2)cc1 | 41
3.13 (≈ 5.11 µM) | 0.78 (≈ 1.27 µM) | Cc1ccc(-c2cc(-c3cc(OCCCN)cc(OCCCN)c3)cc(-c3cc(OCCCN)cc(OCCCN)c3)c2)cc1 | 279
3.13 (≈ 5.23 µM) | 12.5 (≈ 20.9 µM) | NCCCOc1cc(OCCCN)cc(-c2cc(-c3ccccc3)cc(-c3cc(OCCCN)cc(OCCCN)c3)c2)c1 | 537
